The list is not random: actives were taken first. Their share in the collection is about 2.1%.
FGF22 binding: shifts melting point of recombinant human FGF22; Q9HCT0; recombinant FGF22 thermal shift, SYPRO orange fluorescence; percent of sucrose octasulfate shift, DMSO zero; activity (Tm shift, normalised), % at 9.99 µM; hit rate 1.5% among 340,000;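 active = mean Tm shift, scaled 0 neutral to 100 positive control, at about 1.3% or above, every replicate too, limit read from the data; inconclusive = no clear call, values can overlap the other calls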
Target sequence (Q9HCT0 whole entry, looked up): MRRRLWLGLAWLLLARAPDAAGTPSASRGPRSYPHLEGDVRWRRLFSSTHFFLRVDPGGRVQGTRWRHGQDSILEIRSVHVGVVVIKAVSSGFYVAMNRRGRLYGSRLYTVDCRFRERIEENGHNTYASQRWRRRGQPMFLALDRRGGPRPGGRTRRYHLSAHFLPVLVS
FN deposit inh: fibronectin deposition inhibition | AH1F fibroblasts, Alexa488-fibronectin deposition fluorescence, overnight | inhibition, % at 12.6 µM | hit rate 0.086% among 350,000;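 active = mean inhibition across replicates of 30% or more, regardless of how many single replicates reach that level; inconclusive = mean under 30% yet at least half of replicates reach 30%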;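 also: positive control wells lacked labelled fibronectin entirely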
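Material: AH1F fibroblasts assembling fluorescent fibronectin matrix; amount: 10000 AH1F cells/well; medium: DMEM, 2% serum; reagent: Alexa488-fibronectin, 24 nM final in well; dosing: single compound dose, delivered by pin transfer; incubation: 1 h adhesion, overnight exposure; detection: fluorescence after three HBSS washes, excitation 485 nm, emission 525 nm; measure: fibronectin deposition inhibition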
ARNT-TACC3 inh: disruptors of human ARNT/TACC3 interaction; Q9Y6A5; AlphaScreen His-ARNT PAS-B/GST-TACC3 binding, luminescence; TACC3 fragment carries E629A point mutation; inhibition, % at 9.99 µM; hit rate 0.66% among 390,000;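 active = mean inhibition of replicates at least 50% and at least half of replicates each reaching 50%; inconclusive = half or more replicates reach 50% but mean below 50%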;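 also: 0% = complete ARNT plus TACC3 wells and 100% = ARNT alone without TACC3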
AF4-AF9 inh: blocks AF4 peptide binding to human AF9; inhibition, % at 10 µM; AID 651704; hit rate 0.47% among 350,000; P42568; AlphaScreen, biotin-AF4 peptide binding to FLAG-AF9;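 active = every replicate reaching a set inhibition limit, whatever the replicate mean, cut at about 25% in these data; inconclusive = mean inhibition reaches that limit but some replicates miss it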;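 also: 0% = plate neutral control median and 100% = total signal loss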
ERp5 block: blocks human ERp5 reductase activity on insulin; Q15084; ERp5 insulin aggregation, absorbance 650 nm, 90 min; inhibition, % at 9.99 µM; hit rate 0.05% among 350,000;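 active = mean replicate inhibition above about 25%, with every replicate also reaching it, limit read from the data, passing the limit was not always enough; inconclusive = only one of those two criteria met; inactive = neither criterion met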
Target sequence (Q15084 whole entry, looked up): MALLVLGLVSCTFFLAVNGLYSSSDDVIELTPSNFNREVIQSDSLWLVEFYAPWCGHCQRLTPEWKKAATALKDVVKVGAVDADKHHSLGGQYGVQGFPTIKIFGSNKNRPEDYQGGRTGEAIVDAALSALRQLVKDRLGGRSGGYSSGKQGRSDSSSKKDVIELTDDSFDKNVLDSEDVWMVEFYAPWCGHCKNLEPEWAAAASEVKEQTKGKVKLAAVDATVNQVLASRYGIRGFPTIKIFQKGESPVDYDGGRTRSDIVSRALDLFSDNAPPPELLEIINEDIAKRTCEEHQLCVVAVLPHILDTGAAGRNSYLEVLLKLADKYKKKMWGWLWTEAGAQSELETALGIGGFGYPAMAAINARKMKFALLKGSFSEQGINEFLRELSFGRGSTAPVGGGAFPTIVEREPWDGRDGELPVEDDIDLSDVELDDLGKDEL
PDI turbidity: PDI (human) enzyme inhibition; P07237; hit rate 0.052% among 350,000; AID 588391; inhibition, % at 10 µM; PDI insulin aggregation turbidity, A650, 90 min;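 active = mean inhibition across replicates of 30% or more, whatever share of single replicates reach that level; inconclusive = mean inhibition below 30% while every single replicate reaches 30%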
* hit, by the source's call; ? = inconclusive; . = not tested or not shown.

SMILES	FGF22 binding	FN deposit inh	ARNT-TACC3 inh	AF4-AF9 inh	ERp5 block	PDI turbidity
C[C@@H]1CN([C@H](C)CO)C(=O)c2cc(NC(=O)C3CCCCC3)ccc2O[C@@H](C)CCCCO[C@H]1CN(C)Cc1ccc(C(=O)O)cc1	0	.	3	-2	4	.
CCN(CCNCC(O)COCc1ccc(Cl)cc1)c1cccc(C)c1 (centres undefined)	0	10	13	29*	2	1
C[C@@H]1CCCCO[C@@H](CN(C)C(=O)Nc2ccc(F)cc2)[C@@H](C)CN([C@H](C)CO)C(=O)c2cc(NS(C)(=O)=O)ccc2O1	0	.	-4	-1	-2	.
O=C(Nc1c(Cl)ccc2nsnc12)c1ccco1	44*	-1	.	0	4	-10
CC(C)C#Cc1ccc2c(c1)O[C@@H](CN(C)Cc1cccnc1)[C@@H](C)CN([C@H](C)CO)S2(=O)=O	0	10	-3	3	3	.
O=C(COC(=O)c1ccc2c(c1)C(=O)N(c1cccc3ncccc13)C2=O)c1ccc(Cl)cc1	44*	-6	.	-2	4	-1
CC(Sc1ccsc1[N+](=O)[O-])C(=O)N1CCN(c2ccccn2)CC1 (centres undefined)	44*	-2	2	0	-3	12
OCCNc1nc(Nc2ccccc2OC(F)(F)F)nc(N2CCCC2)n1	0	6	2	3	2	-5
N/C(CSc1ccc(Cl)cc1)=N\NC(=O)c1ccncc1	43*	1	-3	0	2	-1
CCc1ccc(C(=O)COC(=O)[C@@H](NC(N)=O)[C@@H](C)CC)cc1	43*	-1	-19	0	2	3
COCCNC(=O)C[C@H]1C[C@H]2c3cc(NS(=O)(=O)c4ccccc4)ccc3O[C@H]2[C@@H](CO)O1	0	.	-2	0	-8	.
CO[C@H]1CN(C)C(=O)c2ccc(NC(C)=O)cc2OC[C@H](C)N(C(=O)C2CCOCC2)C[C@@H]1C	0	-2	.	-2	-5	.
C#CCn1c(-c2cccs2)nc2ccccc21	43*	-6	-1	-1	9	-3
Cc1cc(C(F)(F)F)nc(SCCN2CCOCC2)c1C#N	43*	-5	4	0	-5	7
COc1ccc(C(CC(=O)O)N2Cc3ccccc3C2=O)cc1 (centres undefined)	0	-8	6	0	2	7
COc1cccc(NC(=O)C2CCN(S(=O)(=O)c3ccccc3)CC2)c1	0	.	47*	-3	13	16
C[C@@H]1CN([C@@H](C)CO)C(=O)c2cc(NC(=O)Nc3ccc4c(c3)OCO4)ccc2O[C@@H](C)CCCCO[C@@H]1CN(C)Cc1ccc2c(c1)OCO2	0	2	8	4	-1	.
CCNC(=O)C1(C)CCCN(C(=O)c2sc(-c3ccccc3)nc2C)C1 (centres undefined)	43*	-4	.	-3	-3	-9
Cc1ccc(C(=O)N2CCN(C(=O)C3CCCO3)CC2)cc1 (centres undefined)	0	2	-2	1	0	-4
Cc1[nH]n(-c2ccccc2)c(=O)c1/C=N/NC(=O)c1ccc(O)cc1O	.	.	71*	.	-7	4
CO[C@H]1CN(C)C(=O)c2cc(NC(=O)Nc3ccccc3)ccc2OC[C@H](C)N(C(=O)CC2CC2)C[C@H]1C	0	-10	-3	2	-7	.
COc1cccc(-c2ccc3c(c2)O[C@@H](CN(C)Cc2ccncc2)[C@@H](C)CN([C@H](C)CO)S3(=O)=O)c1	0	-7	-1	7	5	.
COC(=O)c1[nH]c2ccccc2c1NC(=O)Oc1ccccc1	.	.	-4	.	.	15
Cc1ccc(Nc2nc(N)nc(CN3CCN(Cc4ccc5c(c4)OCO5)CC3)n2)cc1Cl	.	.	18	.	.	0
Cc1cccc(S(=O)(=O)N[C@@H]2CC[C@@H](CCn3cc(-c4ccccn4)nn3)O[C@H]2CO)c1	0	-13	.	0	3	.
SMILES	FGF22 binding	FN deposit inh	ARNT-TACC3 inh	AF4-AF9 inh	ERp5 block	PDI turbidity
COc1ccccc1NS(=O)(=O)c1ccc(C(=O)N2CCN(c3ccccn3)CC2)cc1	1	-11	-3	3	27*	-5
CN1C(=O)c2cc(NC(=O)Nc3cccc(Cl)c3)ccc2OC[C@@H]2O[C@@H](CC(=O)NCCc3ccncc3)CC[C@@H]21	-1	-21	8	1	2	.
COc1ccc(-c2nn(-c3ccccc3)cc2C(=O)OCC(=O)c2ccc(C)c([N+](=O)[O-])c2)cc1	43*	-3	-4	1	-6	7
Cc1cc(C(=O)N/N=C/c2c(C)[nH]n(-c3ccccc3)c2=O)n[nH]1	0	1	84*	2	5	3
CCOC(=O)N1CCC(NCCNC(=O)c2ccco2)CC1	44*	-3	-1	-2	-1	3
O=C(COC(=O)c1ccc([N+](=O)[O-])s1)Nc1ccccc1	.	.	2	.	.	-3
COc1ccc2c3c([nH]c2c1)[C@H](CO)N(C(=O)CN1CCOCC1)CC31CCN(CC2CCCC2)CC1	.	-5	.	5	-3	.
CCCNC(=O)N1CC2(CN(Cc3ccncc3)C2)c2c(n(C)c3cc(OC)ccc23)[C@H]1CO	0	.	.	-3	0	.
Cc1noc(C)c1S(=O)(=O)Nc1ccc2c(c1)CC(=O)N([C@H](C)CO)C[C@@H](C)[C@@H](CN(C)Cc1ccc(C(=O)Nc3ccccc3N)cc1)O2	0	.	.	3	6	.
CCN1C(=O)CC(C(=O)NC)SC1=Nc1cc(Cl)c(O)c(Cl)c1 (centres undefined)	.	-7	23*	.	.	-2
COc1ccc(C(=O)N/N=C/c2sc3ccccc3c2O)cc1	.	.	78*	.	.	-5
C[C@H]1CN([C@@H](C)CO)C(=O)c2cccc(NC(=O)C3CCCCC3)c2O[C@@H]1CN(C)CC1CC1	0	.	18	1	0	.
C[C@H](CO)N1C[C@H](C)[C@@H](CN(C)C(=O)c2ccccc2)OCCCC[C@H](C)Oc2ccc(NC(=O)Cc3ccccc3)cc2C1=O	0	.	-12	-3	2	.
COc1ccc(N2CCN(C3CCCN(S(=O)(=O)c4ccc(C)cc4C)C3)CC2)cc1 (centres undefined)	0	2	37	32*	-15	-3
C[C@@H]1CN([C@@H](C)CO)C(=O)Cc2cc(NC(=O)c3ccncc3)ccc2O[C@@H]1CN(C)Cc1ccc(Cl)c(Cl)c1	0	.	.	5	0	.
CNC(=O)C[C@@H]1CC[C@H]2[C@H](COc3ccc(NC(=O)Nc4c(C)noc4C)cc3C(=O)N2C)O1	.	-10	.	.	.	.
